Experimental data published in ChEMBL document CHEMBL2424587, “Antiproliferative activity of abietane diterpenoids against human tumor cells” (J Nat Prod, 2013).

How the values were obtained:
Assay type in all cases: functional, cell-based
[1] = tested on: MCF7; assay: Cytotoxicity against human MCF7 cells after 72 hrs by MTT assay; settings: MCF7, 72 h
Procedure, shortened: (§1)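 MTT assay: 1 × 10^4 exponentially growing cells per well incubated 72 h over a range of compound concentrations; MTT 0.5 mg/mL for 4 h at 37 °C, then 10% SDS in 0.05 M HCl overnight at room temperature in the dark; absorbance at 570 nm. Leukemia and SK-MEL-1 lines grown in RPMI 1640, MCF-7 in DMEM, both with 10% heat-inactivated FBS. IC50 given as mean ± SEM of 3–5 independent experiments, each in triplicate.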

[2] = tested on: U-937; assay: Cytotoxicity against human U937 cells after 72 hrs by MTT assay; settings: U-937, 72 h; procedure, shortened: as §1
[3] = tested on: MOLT-3; assay: Cytotoxicity against human MOLT3 cells after 72 hrs by MTT assay; settings: MOLT-3, 72 h; procedure, shortened: as §1
[4] = tested on: SK-MEL-1; assay: Cytotoxicity against human SK-MEL-1 cells after 72 hrs by MTT assay; settings: SK-MEL-1, 72 h; procedure, shortened: as §1
[5] = tested on: HL-60; assay: Cytotoxicity against human HL60 cells after 72 hrs by MTT assay; settings: HL-60, 72 h; procedure, shortened: as §1

SMILES | IC50 [1] | IC50 [2] | IC50 [3] | IC50 [4] | IC50 [5]
CC(C)c1c(O)c(O)c2c(c1O)C(=O)C(O)=C1C(C)(C)CCC[C@@]12C | 27.5 µM | 4.3 µM | 8.8 µM | 10 µM | 4.1 µM
CCC(=O)OC/C=C(\C)C[C@@H](O)[C@@]1(C)[C@H](C)CC=C2[C@@H]1CCCC2(C)C | > 30 µM | 24.7 µM | > 30 µM | > 30 µM | > 30 µM
CC(=O)O[C@H](C/C(C)=C/C(=O)O)[C@@]1(C)[C@H](C)CC=C2[C@@H]1CCCC2(C)C | > 30 µM | > 30 µM | > 30 µM | > 30 µM | > 30 µM
CC(=O)OC1=C(C(C)C)C(=O)C2=C(C1=O)[C@@]1(C)CCCC(C)(C)[C@@H]1[C@H](OC(C)=O)[C@H]2OC(C)=O | 5.9 µM | 6.4 µM | 3 µM | 8.1 µM | 9 µM
CCC(=O)OC1=C(C(C)C)C(=O)C2=C(C1=O)[C@@]1(C)CCCC(C)(C)[C@@H]1[C@H](OC(=O)CC)[C@H]2OC(C)=O | 28.3 µM | 3.9 µM | 10.8 µM | 27.4 µM | 4.7 µM
CC(=O)Oc1c(C(C)C)cc2c(c1OC(C)=O)[C@@]1(C)CCCC(C)(C)C1=C(O)C2=O | > 30 µM | 8.4 µM | 13.4 µM | 24.1 µM | 11.5 µM
CC(=O)O[C@H]1C2=C(C(=O)C(OC(=O)c3ccc([N+](=O)[O-])cc3)=C(C(C)C)C2=O)[C@@]2(C)CCCC(C)(C)[C@@H]2[C@@H]1O | 11.4 µM | 1.1 µM | 10 µM | 5.7 µM | 8.4 µM
CC(=O)O[C@H](C/C(C)=C/CO)[C@@]1(C)[C@H](C)CC=C2[C@@H]1CCCC2(C)C | > 30 µM | > 30 µM | > 30 µM | > 30 µM | > 30 µM
CC(=O)O[C@H]1C2=C(C(=O)C(O)=C(C(C)C)C2=O)[C@@]2(C)CCCC(C)(C)[C@@H]2[C@@H]1OC(=O)c1ccc([N+](=O)[O-])cc1 | 9.1 µM | 1.4 µM | 1.5 µM | 6.7 µM | 3.8 µM
CC(=O)OC1=C2C(C)(C)CCC[C@]2(C)c2c(cc(C(C)C)c(OC(C)=O)c2OC(C)=O)C1=O | > 30 µM | 4.6 µM | 4.6 µM | 9.9 µM | 4.1 µM
CC(=O)O[C@@H]1[C@@H](OC(C)=O)C2=C(C(=O)C(O)=C(C(C)C)C2=O)[C@@]2(C)CCCC(C)(C)[C@H]12 | 23.3 µM | 12.1 µM | 5.4 µM | 16.2 µM | 15.9 µM
CC(=O)O[C@H]1C2=C(C(=O)C(O)=C(C(C)C)C2=O)[C@@]2(C)CCCC(C)(C)[C@@H]2[C@@H]1O | 6.8 µM | 13.7 µM | 12.7 µM | 29.1 µM | 25.4 µM
COC(=O)/C=C(\C)C[C@@H](OC(C)=O)[C@@]1(C)[C@H](C)CC=C2[C@@H]1CCCC2(C)C | > 30 µM | > 30 µM | > 30 µM | > 30 µM | > 30 µM
CC(C)C1=CC2=CC(=O)[C@H]3C(C)(C)CCC[C@]3(C)C2=C(O)C1=O [TAXODIONE] | > 30 µM | 3 µM | 1.8 µM | 9.6 µM | 4.8 µM
CCCC(=O)OC/C=C(\C)C[C@@H](O)[C@@]1(C)[C@H](C)CC=C2[C@@H]1CCCC2(C)C | > 30 µM | > 30 µM | > 30 µM | > 30 µM | > 30 µM
CC(C)C1=C(O)C(=O)C2=C(CC[C@H]3C(C)(C)CCC[C@]23C)C1=O [ROYLEANONE] | > 30 µM | > 30 µM | 13.6 µM | > 30 µM | > 30 µM
COc1ccc(C(=O)OC/C=C(\C)C[C@@H](O)[C@@]2(C)[C@H](C)CC=C3[C@@H]2CCCC3(C)C)cc1 | > 30 µM | > 30 µM | > 30 µM | > 30 µM | > 30 µM
CCC(=O)O[C@@H]1[C@@H](OC(C)=O)C2=C(C(=O)C(O)=C(C(C)C)C2=O)[C@@]2(C)CCCC(C)(C)[C@H]12 | 17.1 µM | 7 µM | 6.3 µM | 9 µM | 11.8 µM
CCO[C@@H]1C[C@H]2C(C)(C)CCC[C@]2(C)C2=C1C(=O)C(C(C)C)=C(O)C2=O | > 30 µM | > 30 µM | > 30 µM | > 30 µM | > 30 µM
C/C(=C\COC(=O)c1ccccc1)C[C@@H](O)[C@@]1(C)[C@H](C)CC=C2[C@@H]1CCCC2(C)C | > 30 µM | > 30 µM | > 30 µM | > 30 µM | > 30 µM
COc1cc([C@@H]2c3cc4c(cc3[C@@H](O[C@@H]3O[C@@H]5CO[C@@H](C)O[C@H]5[C@H](O)[C@H]3O)[C@H]3COC(=O)[C@H]23)OCO4)cc(OC)c1O [ETOPOSIDE] |  | 1.4 µM |  |  | 0.5 µM
COc1c(O)c2c(c(O)c1C(C)C)C(=O)C[C@H]1C(C)=C(C)C(=O)C[C@]21C | > 30 µM | > 30 µM | > 30 µM | > 30 µM | > 30 µM
C/C(=C\CO)C[C@@H](O)[C@@]1(C)[C@H](C)CC=C2[C@@H]1CCCC2(C)C | > 30 µM | > 30 µM | > 30 µM | > 30 µM | > 30 µM
COc1c(O)c2c(c(O)c1C(C)C)C(=O)C[C@H]1C(C)(C)CCC[C@]21C [INUROYLEANOL] | > 30 µM | 11.1 µM | > 30 µM | > 30 µM | 20.8 µM
C[C@H]1Cc2c(O)c3c(c(O)c2O1)[C@@]1(C)CCC(=O)C(C)(C)C1=C(O)C3=O [TEUVINCENONE A] | > 30 µM | 1.5 µM | 2.7 µM | > 30 µM | 3.5 µM
CC(=O)O[C@H]1C2=C(C(=O)C(OC(=O)c3ccc(Cl)cc3)=C(C(C)C)C2=O)[C@@]2(C)CCCC(C)(C)[C@@H]2[C@@H]1OC(=O)c1ccc(Cl)cc1 | > 30 µM | 5.6 µM | > 30 µM | > 30 µM | 5.7 µM
CCCC(=O)O[C@@H]1[C@@H](OC(C)=O)C2=C(C(=O)C(O)=C(C(C)C)C2=O)[C@@]2(C)CCCC(C)(C)[C@H]12 | 6.5 µM | 3.4 µM | 3.5 µM | 3.6 µM | 5.6 µM
